In ChEMBL document CHEMBL1135628, “Potent and long-acting corticotropin releasing factor (CRF) receptor 2 selective peptide competitive antagonists” (J Med Chem, 2002):

Legend:
[1] = target: Corticotropin-releasing factor receptor 2 (Mus musculus) (UniProt Q60748); assay: Inhibition of recombinant mouse corticotropin releasing factor receptor 2 beta (CRF2beta) assayed using nonselective [125I]-labeled agonist [Tyr0,Glu1,Nle17]-sauvagine as radioligand
[2] = target: T1, Corticotropin-releasing factor receptor 1 (Homo sapiens, UniProt P34998); assay: Inhibition of recombinant corticotropin releasing factor receptor 1 assayed using nonselective [125I]-labeled agonist [Tyr0,Glu1,Nle17]-sauvagine
T1 sequence (P34998 whole entry): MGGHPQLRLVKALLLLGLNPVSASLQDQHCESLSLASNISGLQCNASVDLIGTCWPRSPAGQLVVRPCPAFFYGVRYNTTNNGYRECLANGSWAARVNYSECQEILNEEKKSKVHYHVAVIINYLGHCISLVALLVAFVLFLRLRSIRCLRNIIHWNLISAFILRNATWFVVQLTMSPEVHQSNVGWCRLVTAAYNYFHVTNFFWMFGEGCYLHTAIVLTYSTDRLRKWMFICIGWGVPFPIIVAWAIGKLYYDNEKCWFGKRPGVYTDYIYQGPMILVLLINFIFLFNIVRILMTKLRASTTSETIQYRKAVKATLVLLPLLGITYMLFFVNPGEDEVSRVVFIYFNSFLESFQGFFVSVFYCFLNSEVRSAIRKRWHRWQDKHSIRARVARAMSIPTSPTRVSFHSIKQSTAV
Summary of the method: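 Crude plasma membranes from stable CHO lines expressing hCRF1 or mCRF2β, stored in 10% sucrose at -80 °C. Incubated 90 min at room temperature, then washed and filtered. IC50 taken from one representative assay, repeated at least twice.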

Sequence of Corticotropin-releasing factor receptor 2 (Mus musculus) (Q60748 whole entry, looked up): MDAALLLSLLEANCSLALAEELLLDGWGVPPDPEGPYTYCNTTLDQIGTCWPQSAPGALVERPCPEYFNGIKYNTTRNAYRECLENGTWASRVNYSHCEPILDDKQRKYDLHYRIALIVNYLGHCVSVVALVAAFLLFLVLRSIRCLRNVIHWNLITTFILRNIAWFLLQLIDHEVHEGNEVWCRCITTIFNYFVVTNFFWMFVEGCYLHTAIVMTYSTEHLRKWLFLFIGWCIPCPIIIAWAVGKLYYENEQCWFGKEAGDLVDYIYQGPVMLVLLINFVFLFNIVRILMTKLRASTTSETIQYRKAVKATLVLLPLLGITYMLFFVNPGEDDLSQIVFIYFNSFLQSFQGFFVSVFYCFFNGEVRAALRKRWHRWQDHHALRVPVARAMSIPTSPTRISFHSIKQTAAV

Row | SMILES | IC50 [1] | IC50 [2]
1 | CCCC[C@H](NC(=O)[C@H](CCCCN)NC(=O)[C@H](CCCN=C(N)N)NC(=O)[C@H](CC(C)C)NC(=O)[C@](C)(CC(C)C)NC(=O)[C@H](Cc1c[nH]cn1)NC(=O)[C@@H](Cc1ccccc1)NC(=O)[C@H](CO)NC(=O)[C@H](CC(C)C)NC(=O)[C@H](CC(=O)O)NC(C)=O)C(=O)N[C@H](C(=O)N[C@@H](CCC(=O)O)C(=O)N[C@H](C(=O)N[C@@H](CCC(=O)O)C(=O)N[C@@H](CCCCN)C(=O)N[C@@H](CCC(N)=O)C(=O)N[C@@H](CCC(=O)O)C(=O)N[C@@H](CCCCN)C(=O)N[C@@H](CCC(=O)O)C(=O)N[C@@H](CCCCN)C(=O)N[C@@H](CCC(N)=O)C(=O)N[C@@H](CCC(N)=O)C(=O)N[C@@H](C)C(=O)N[C@@H](C)C(=O)N[C@@H](CC(N)=O)C(=O)N[C@@H](CC(N)=O)C(=O)N[C@@H](CCCN=C(N)N)C(=O)N[C@@H](CC(C)C)C(=O)N[C@@H](CC(C)C)C(=O)N[C@@H](CC(C)C)C(=O)N[C@@H](CC(=O)O)C(=O)N[C@@](C)(CC(C)C)C(=O)N[C@H](C(N)=O)[C@@H](C)CC)[C@@H](C)CC)[C@@H](C)CC | 0.42 nM | 18.4 nM
2 | CCCC[C@H](NC(=O)[C@H](CCCCN)NC(=O)[C@H](CCCN=C(N)N)NC(=O)[C@H](CC(C)C)NC(=O)[C@](C)(CC(C)C)NC(=O)[C@H](Cc1c[nH]cn1)NC(=O)[C@@H](Cc1ccccc1)NC(=O)[C@H](CO)NC(=O)[C@H](CC(C)C)NC(=O)[C@H](CC(=O)O)NC(C)=O)C(=O)N[C@H](C(=O)N[C@@H](CCC(=O)O)C(=O)N[C@H](C(=O)N[C@@H](CCC(=O)O)C(=O)N[C@@H](CCCCN)C(=O)N[C@@H](CCC(N)=O)C(=O)N[C@@H](CCC(=O)O)C(=O)N[C@@H](CCCCN)C(=O)N[C@@H](CCC(=O)O)C(=O)N[C@@H](CCCCN)C(=O)N[C@H]1CCC(=O)NCCCC[C@@H](C(=O)N[C@@H](CC(N)=O)C(=O)N[C@@H](CC(N)=O)C(=O)N[C@@H](CCCN=C(N)N)C(=O)N[C@@H](CC(C)C)C(=O)N[C@@H](CC(C)C)C(=O)N[C@@H](CC(C)C)C(=O)N[C@@H](CC(=O)O)C(=O)N[C@@](C)(CC(C)C)C(=O)N[C@H](C(N)=O)[C@@H](C)CC)NC(=O)[C@H](C)NC(=O)[C@H](CCC(N)=O)NC1=O)[C@@H](C)CC)[C@@H](C)CC | 0.57 nM | 7.7 nM
3 | CCCC[C@H](NC(=O)[C@H](CCCCN)NC(=O)[C@H](CCCN=C(N)N)NC(=O)[C@H](CC(C)C)NC(=O)[C@](C)(CC(C)C)NC(=O)[C@H](Cc1c[nH]cn1)NC(=O)[C@@H](Cc1ccccc1)NC(=O)[C@H](CO)NC(=O)[C@H](CC(C)C)NC(=O)[C@H](CC(=O)O)NC(C)=O)C(=O)N[C@H](C(=O)N[C@@H](CCC(=O)O)C(=O)N[C@H](C(=O)N[C@@H](CCC(=O)O)C(=O)N[C@@H](CCCCN)C(=O)N[C@@H](CCC(N)=O)C(=O)N[C@@H](CCC(=O)O)C(=O)N[C@@H](CCCCN)C(=O)N[C@@H](CCC(=O)O)C(=O)N[C@H]1CCC(=O)NCCCC[C@@H](C(=O)N[C@@H](C)C(=O)N[C@@H](CC(N)=O)C(=O)N[C@@H](CC(N)=O)C(=O)N[C@@H](CCCN=C(N)N)C(=O)N[C@@H](CC(C)C)C(=O)N[C@@H](CC(C)C)C(=O)N[C@@H](CC(C)C)C(=O)N[C@@H](CC(=O)O)C(=O)N[C@@](C)(CC(C)C)C(=O)N[C@H](C(N)=O)[C@@H](C)CC)NC(=O)[C@H](CCC(N)=O)NC(=O)[C@H](CCC(N)=O)NC1=O)[C@@H](C)CC)[C@@H](C)CC | 1.3 nM | 45 nM
4 | CCCC[C@H](NC(=O)[C@H](CCCCN)NC(=O)[C@H](CCCN=C(N)N)NC(=O)[C@H](CC(C)C)NC(=O)[C@](C)(CC(C)C)NC(=O)[C@H](Cc1c[nH]cn1)NC(=O)[C@@H](Cc1ccccc1)NC(=O)[C@H](CO)NC(=O)[C@H](CC(C)C)NC(=O)[C@H](CC(=O)O)NC(C)=O)C(=O)N[C@H](C(=O)N[C@@H](CCC(=O)O)C(=O)N[C@H](C(=O)N[C@@H](CCC(=O)O)C(=O)N[C@@H](CCCCN)C(=O)N[C@@H](CCC(N)=O)C(=O)N[C@@H](CCC(=O)O)C(=O)N[C@@H](CCCCN)C(=O)N[C@@H](CCC(=O)O)C(=O)N[C@@H](CCCCN)C(=O)N[C@@H](CCC(N)=O)C(=O)N[C@@H](CCC(N)=O)C(=O)N[C@@H](C)C(=O)N[C@@H](C)C(=O)N[C@@H](CC(N)=O)C(=O)N[C@@H](CC(N)=O)C(=O)N[C@H]1CCC(=O)NCCCC[C@@H](C(=O)N[C@@H](CC(=O)O)C(=O)N[C@@](C)(CC(C)C)C(=O)N[C@H](C(N)=O)[C@@H](C)CC)NC(=O)[C@H](CC(C)C)NC(=O)[C@H](CC(C)C)NC1=O)[C@@H](C)CC)[C@@H](C)CC | 17.8 nM | > 100 nM
5 | CCCC[C@H](NC(=O)[C@H](CCCCN)NC(=O)[C@H](CCCN=C(N)N)NC(=O)[C@H](CC(C)C)NC(=O)[C@](C)(CC(C)C)NC(=O)[C@H](Cc1c[nH]cn1)NC(=O)[C@@H](Cc1ccccc1)NC(=O)[C@H](CO)NC(=O)[C@H](CC(C)C)NC(=O)[C@H](CC(=O)O)NC(C)=O)C(=O)N[C@H](C(=O)N[C@@H](CCC(=O)O)C(=O)N[C@H](C(=O)N[C@@H](CCC(=O)O)C(=O)N[C@@H](CCCCN)C(=O)N[C@@H](CCC(N)=O)C(=O)N[C@@H](CCC(=O)O)C(=O)N[C@@H](CCCCN)C(=O)N[C@@H](CCC(=O)O)C(=O)N[C@@H](CCCCN)C(=O)N[C@@H](CCC(N)=O)C(=O)N[C@@H](CCC(N)=O)C(=O)N[C@@H](C)C(=O)N[C@@H](C)C(=O)N[C@@H](CC(N)=O)C(=O)N[C@H]1CCC(=O)NCCCC[C@@H](C(=O)N[C@@H](CC(C)C)C(=O)N[C@@H](CC(=O)O)C(=O)N[C@@](C)(CC(C)C)C(=O)N[C@H](C(N)=O)[C@@H](C)CC)NC(=O)[C@H](CC(C)C)NC(=O)[C@H](CCCN=C(N)N)NC1=O)[C@@H](C)CC)[C@@H](C)CC | > 100 nM | > 100 nM
6 | CCCC[C@H](NC(=O)[C@H](CCCCN)NC(=O)[C@H](CCCN=C(N)N)NC(=O)[C@H](CC(C)C)NC(=O)[C@](C)(CC(C)C)NC(=O)[C@H](Cc1c[nH]cn1)NC(=O)[C@@H](Cc1ccccc1)NC(=O)[C@H](CO)NC(=O)[C@H](CC(C)C)NC(=O)[C@H](CC(=O)O)NC(C)=O)C(=O)N[C@H](C(=O)N[C@@H](CCC(=O)O)C(=O)N[C@H](C(=O)N[C@@H](CCC(=O)O)C(=O)N[C@@H](CCCCN)C(=O)N[C@@H](CCC(N)=O)C(=O)N[C@@H](CCC(=O)O)C(=O)N[C@@H](CCCCN)C(=O)N[C@@H](CCC(=O)O)C(=O)N[C@@H](CCCCN)C(=O)N[C@@H](CCC(N)=O)C(=O)N[C@@H](CCC(N)=O)C(=O)N[C@@H](C)C(=O)N[C@@H](C)C(=O)N[C@@H](CCC(N)=O)C(=O)N[C@@H](CC(N)=O)C(=O)N[C@@H](CCCN=C(N)N)C(=O)N[C@@H](CCCCNC(C)=O)C(=O)N[C@@H](CC(C)C)C(=O)N[C@@H](CC(C)C)C(=O)N[C@@H](CC(=O)O)C(=O)N[C@@](C)(CC(C)C)C(=O)N[C@H](C(N)=O)[C@@H](C)CC)[C@@H](C)CC)[C@@H](C)CC | 0.51 nM | 3.4 nM
7 | CCCC[C@H](NC(=O)[C@H](CCCCN)NC(=O)[C@H](CCCN=C(N)N)NC(=O)[C@H](CC(C)C)NC(=O)[C@](C)(CC(C)C)NC(=O)[C@H](Cc1c[nH]cn1)NC(=O)[C@@H](Cc1ccccc1)NC(=O)[C@H](CO)NC(=O)[C@H](CC(C)C)NC(=O)[C@H](CC(=O)O)NC(C)=O)C(=O)N[C@H](C(=O)N[C@@H](CCC(=O)O)C(=O)N[C@H](C(=O)N[C@@H](CCC(=O)O)C(=O)N[C@@H](CCCCN)C(=O)N[C@@H](CCC(N)=O)C(=O)N[C@@H](CCC(=O)O)C(=O)N[C@@H](CCCCN)C(=O)N[C@@H](CCC(=O)O)C(=O)N[C@@H](CCCCN)C(=O)N[C@@H](CCC(N)=O)C(=O)N[C@@H](CCC(N)=O)C(=O)N[C@@H](C)C(=O)N[C@@H](C)C(=O)N[C@H]1CCC(=O)NCCCC[C@@H](C(=O)N[C@@H](CC(C)C)C(=O)N[C@@H](CC(C)C)C(=O)N[C@@H](CC(=O)O)C(=O)N[C@@](C)(CC(C)C)C(=O)N[C@H](C(N)=O)[C@@H](C)CC)NC(=O)[C@H](CCCN=C(N)N)NC(=O)[C@H](CC(N)=O)NC1=O)[C@@H](C)CC)[C@@H](C)CC | 0.61 nM | 5.9 nM
8 | CCCC[C@H](NC(=O)[C@H](CCCCN)NC(=O)[C@H](CCCN=C(N)N)NC(=O)[C@H](CC(C)C)NC(=O)[C@](C)(CC(C)C)NC(=O)[C@H](Cc1c[nH]cn1)NC(=O)[C@@H](Cc1ccccc1)NC(=O)[C@H](CO)NC(=O)[C@H](CC(C)C)NC(=O)[C@H](CC(=O)O)NC(C)=O)C(=O)N[C@H](C(=O)N[C@@H](CCC(=O)O)C(=O)N[C@H](C(=O)N[C@@H](CCC(=O)O)C(=O)N[C@@H](CCCCN)C(=O)N[C@@H](CCC(N)=O)C(=O)N[C@@H](CCC(=O)O)C(=O)N[C@@H](CCCCN)C(=O)N[C@@H](CCC(=O)O)C(=O)N[C@@H](CCCCN)C(=O)N[C@@H](CCC(N)=O)C(=O)N[C@H]1CCC(=O)NCCCC[C@@H](C(=O)N[C@@H](CC(N)=O)C(=O)N[C@@H](CCCN=C(N)N)C(=O)N[C@@H](CC(C)C)C(=O)N[C@@H](CC(C)C)C(=O)N[C@@H](CC(C)C)C(=O)N[C@@H](CC(=O)O)C(=O)N[C@@](C)(CC(C)C)C(=O)N[C@H](C(N)=O)[C@@H](C)CC)NC(=O)[C@H](C)NC(=O)[C@H](C)NC1=O)[C@@H](C)CC)[C@@H](C)CC | 1.2 nM | 0.24 nM
